MrgX1 agonist = agonists of human MrgX1 receptor, primary screen, HEK293 cells, Fluo-4 calcium flux; Mas-related G-protein coupled receptor member X1 (Homo sapiens), Q96LB2; Fluo-4 calcium fluorescence, agonist mode; stronger effect = higher value; B-score at 10 µM; 310,000 compounds, 0.44% hits;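 active = calcium response B-score plate-corrected fluorescence ratio at least 3 library SD, with starting fluorescence B-score inside 5 SD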
Target sequence (Q96LB2 whole entry, looked up): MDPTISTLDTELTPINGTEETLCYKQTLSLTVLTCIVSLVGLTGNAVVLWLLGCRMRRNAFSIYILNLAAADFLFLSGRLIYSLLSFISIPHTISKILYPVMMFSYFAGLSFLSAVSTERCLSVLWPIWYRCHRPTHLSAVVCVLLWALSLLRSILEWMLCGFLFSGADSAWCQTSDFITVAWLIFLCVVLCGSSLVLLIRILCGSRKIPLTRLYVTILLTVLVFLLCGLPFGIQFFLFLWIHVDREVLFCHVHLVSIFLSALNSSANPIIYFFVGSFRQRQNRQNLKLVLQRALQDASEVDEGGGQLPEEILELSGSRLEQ
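Material: MrgX1-expressing HEK293 cells / Dosing: compound as first of three additions / Incubation: overnight seeding, then 1 h dark dye loading / Signal: Fluo-4 NW calcium fluorescence / Evaluation: B-scored fluorescence response ratio / Benchmarks: positive and negative control wells on each plate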
MrgX1 antagonist = antagonists of human MrgX1 receptor, primary screen, HEK293 cells, Fluo-4 calcium flux. BAM8-22 antagonism; stronger effect = lower value. B-score at 10 µM. 310,000 compounds, 1.3% hits. AID 588676, 2011;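 active = calcium-response B-score plate-corrected more than 3 library SD below zero, starting fluorescence within 5 deviations, no agonist response on first addition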;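 also: peak minus trough fluorescence over baseline after final BAM8-22 challenge near maximal dose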
RGS4 inh = RGS4 inhibitors, primary screen, cell-based, HEK293 M3R inducible RGS4, calcium flux. B-score at 10 µM. AID 463165, 2010. Fluo-4 calcium flux; stronger effect = higher value; triggered by carbachol at its EC20. Regulator of G-protein signaling 4 (Homo sapiens), P49798. 310,000 compounds, 0.45% hits;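 active = B-score, a plate-corrected calcium signal, over three deviations above library mean, with baseline fluorescence within five deviations of library mean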;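 also: RGS4 expression induced by doxycycline in cells with stable M3 receptor; B-score is computed from the integrated fluorescence ratio over baseline after carbachol; higher B-score means a larger calcium signal and so more RGS4 inhibition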
Target sequence (P49798 whole entry, looked up): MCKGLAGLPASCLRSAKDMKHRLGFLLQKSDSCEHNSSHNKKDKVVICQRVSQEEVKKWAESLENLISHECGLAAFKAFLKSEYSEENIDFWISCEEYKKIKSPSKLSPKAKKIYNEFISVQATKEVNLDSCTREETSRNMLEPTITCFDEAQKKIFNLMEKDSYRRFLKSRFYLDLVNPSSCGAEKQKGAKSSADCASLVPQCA
MrgX1 allo act = positive allosteric modulators of MrgX1, primary screen, HEK293 cells, Fluo-4 calcium flux. AID 588675, 2011. B-score at 10 µM. FDSS; stronger effect = higher value. 310,000 compounds, 0.63% hits. Mas-related G-protein coupled receptor member X1 (Homo sapiens), Q96LB2;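 active = plate-corrected calcium response at least 3 library SD above typical, normal starting fluorescence, not activating the receptor alone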;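 also: compound read alongside a low EC10 to EC30 dose of BAM8-22 agonist; peak minus trough fluorescence over baseline measured at the second addition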
RGS4 act = RGS4 potentiators or activators, primary screen, cell-based, HEK293 M3R inducible RGS4, calcium flux; carbachol calcium flux Fluo4; stronger effect = lower value; B-score at 10 µM; 310,000 compounds, 0.92% hits;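 active = B-score of the integrated calcium signal more than 4 SD below the library mean, with starting fluorescence not abnormally high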;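 also: negative B-score means reduced calcium response which marks RGS4 activation or potentiation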
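Reagent: ECmax carbachol challenge; Test system: M3R-expressing HEK293 line, RGS4 induced by doxycycline; Schedule: overnight RGS4 induction, 30 min dye load 37 °C, 20 min compound RT; Detection: calcium dye Fluo4 fluorescence; Read-out: Agonist-evoked peak-minus-minimum fluorescence over baseline, integrated ratio, B score.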
RGS4 block valid = enhanced carbachol calcium response, M3R/RGS4 cells, RGS4 inhibitor project, cell-based, validation screen, HEK293 M3R/RGS4, calcium flux; shares compounds with RGS4 inh; carbachol calcium Fluo-4 fluorescence; carbachol added at its EC20; 0 = buffer wells, 100 = carbachol control; calcium response, % at 10 µM; 1,700 compounds, 65% hits; AID 492999, 2010;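 active = duplicate-averaged calcium response above the buffer-only control mean plus 5 SD of those controls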;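 also: integrated fluorescence ratio F max minus min over baseline F0; higher response in RGS4-induced cells means RGS4 inhibition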
RGS4 uninduced = carbachol calcium response in non-induced M3R cells, confirmation, counter-screen for RGS4 inhibitor project, cell-based, HEK293 M3R | shares compounds with RGS4 inh | carbachol calcium Fluo-4; submaximal (EC20) carbachol stimulus; buffer wells 0%, carbachol control wells 100% | activity (percent), % at 10 µM | 1,900 compounds, 20% hits | AID 493000, 2010; call rule not given here;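 also: RGS4 induction absent so cells express M3R without RGS4; higher means more calcium signal and flags a non-specific hit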
M3R basal Ca ctr = signal in non-induced cells without carbachol, RGS4 inhibitor counter-screen; calcium response (agonist-mode artifact), % at 10 µM; 1,900 compounds, 22% hits; shares compounds with RGS4 inh; HEK293 M3R/RGS4 non-induced, Fluo-4 calcium, no carbachol; normalised: buffer wells 0%, carbachol wells 100%;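 active = duplicate-averaged calcium rise in uninduced cells above buffer wells' mean plus 5 SD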
Numbers without * were called inactive; i = inactive; . = no result shown. An excerpt weighted towards active compounds, which were near 3.5% of everything screened.

SMILES | MrgX1 agonist | MrgX1 antagonist | RGS4 inh | MrgX1 allo act | RGS4 act | RGS4 block valid | RGS4 uninduced | M3R basal Ca ctr
COc1ccc(Cn2c(O)c(/C=N/NC(=O)c3ccccc3O)c(=O)[nH]c2=O)cc1 | i | i | i | i | i | . | i | i
COc1ccccc1N1C(=O)NC(=O)/C(=C/c2ccc([N+](=O)[O-])s2)C1=O | i | i | i | i | i | . | i | i
CCN1C[C@]2(C)CC[C@H](OC)[C@]34C2[C@H](OC(C)=O)[C@@]2(OCO[C@@]25C[C@H](OC)[C@H]2C[C@]3(O)C5[C@H]2OC)[C@@H]14 | i | i | i | i | i | . | . | .
CCc1ccc(NP(=O)(Oc2ccccc2F)Oc2ccccc2F)cc1 | i | i | i | i | i | . | . | .
Cc1cc(C)cc(N2C(=O)NC(=O)/C(=C\c3cccn3-c3ccccc3)C2=O)c1 | i | i | 9.2* | i | i | 18%* | i | 15%*
C=C1C(=O)O[C@@H]2C[C@@H](C)[C@@H]3C=CC(=O)[C@@]3(C)[C@@H](O)[C@H]12 | i | i | 5.2* | i | i | 35%* | i | i
Cc1cc(=O)oc2c(C)c(OCC(=O)N3C[C@H]4C[C@@H](C3)c3cccc(=O)n3C4)ccc12 | i | i | i | i | i | . | . | .
COc1ccc(N2C(=O)NC(=O)/C(=C/c3ccc([N+](=O)[O-])s3)C2=O)cc1 | i | i | 6.1* | i | i | 16%* | i | i
CCOC(=O)c1cncn1[C@@H](C)c1ccccc1 | i | i | . | i | . | . | . | .
Cc1ccc(/C=C2\C(=O)NC(=S)N(c3ccc(F)cc3)C2=O)o1 | i | i | i | i | i | . | i | 12%*
Cc1ccc(/C=C2/C(=O)NC(=O)N(CCc3ccc(F)cc3)C2=O)o1 | i | i | i | i | i | i | i | i
COc1ccc(N2C(=O)NC(=O)/C(=C\c3ccc([N+](=O)[O-])s3)C2=O)cc1 | i | i | 5.2* | i | i | 22%* | i | i
CCCc1nc2ccccc2c(=O)n1-c1ccc(OC)cc1 | i | i | i | i | i | . | . | .
CC(NS(C)(=O)=O)c1nnc2n1-c1ccc(Br)cc1C(c1ccccc1Cl)=NC2 (stereo unspecified) | i | i | i | i | i | . | . | .
CC(Cc1ccc(O)cc1)NCC(O)c1cc(O)cc(O)c1 (stereo unspecified) | i | i | 5.7* | i | i | 30%* | i | 73%*
CCN(CC)c1ccc(/C=C/[N+](=O)[O-])cc1 | i | i | 10* | i | i | 29%* | i | 580%*
C[n+]1c(-c2ccccc2)cc(-c2ccc(Cl)cc2)cc1-c1ccccc1 | i | i | i | i | i | . | . | .
O=C1NC(=S)NC(=O)C1=Cc1ccc2c(c1)CCN2CCCCl | i | i | 10* | i | i | 42%* | i | i
COc1cccc(N2C(=O)/C(=C/c3ccc(C)o3)C(=O)NC2=S)c1 | i | i | 10* | i | i | 93%* | 33%* | 20%*
COc1cccc(N2C(=O)NC(=O)/C(=C/c3ccc([N+](=O)[O-])s3)C2=O)c1 | i | i | 10* | i | i | 20%* | 35%* | i
Cc1ccc(/C=C2\C(=O)NC(=S)N(c3ccc(F)cc3)C2=O)s1 | i | i | 15* | i | i | 29%* | i | i
CC(C)CN(C(=O)CN1CC=C(c2ccccc2)CC1)c1c(N)n(CC(C)C)c(=O)[nH]c1=O | i | i | i | i | i | . | . | .
COC(=O)N(c1ccccc1)P(=O)(Oc1ccccc1)Oc1ccccc1 | i | i | i | i | i | . | . | .
CC1CN(C(=O)CCC(=O)N2CCC3(CC2)OCCO3)c2cc(Cl)ccc2O1 (stereo unspecified) | i | i | i | i | i | . | . | .
O=C1/C(=C\c2ccc([N+](=O)[O-])cc2)N2CCC1CC2 | i | i | 5.9* | i | i | 5.0%* | i | i
SMILES | MrgX1 agonist | MrgX1 antagonist | RGS4 inh | MrgX1 allo act | RGS4 act | RGS4 block valid | RGS4 uninduced | M3R basal Ca ctr
O=C1NC(=O)N(Cc2ccccc2)C(=O)/C1=C/C=C/c1ccco1 | 31* | i | 7* | i | i | 11%* | i | 22%*
NC1CCc2cc(O)c(O)cc2C1 (stereo unspecified) | i | i | . | i | . | . | . | .
N#Cc1c(N2CCNCC2)nc(-c2ccco2)c2c1CCCC2 | i | i | 5.5* | i | i | i | i | i
COc1ccc(N2C(=O)/C(=C/c3cccs3)C(=O)NC2=S)cc1 | i | i | 8.3* | i | i | i | i | i
COc1cc(C(c2c(C)[nH]n(-c3ccccc3)c2=O)c2c(C)[nH]n(-c3ccccc3)c2=O)cc(OC)c1OC | i | i | 6* | i | i | 14%* | i | i
Cc1ccc(-c2cc(-c3ccc(C)cc3)[n+](-c3ccc(C(=O)[O-])cc3)c(-c3ccc(C)cc3)c2)cc1 | i | i | i | i | i | . | . | .
Oc1ccccc1C1NCc2ccccc2-n2cccc21 (stereo unspecified) | i | i | i | i | i | . | . | .
NC(=O)c1ccc(N=Nc2c(O)[nH]c(=O)[nH]c2=O)cc1 | i | i | i | i | i | . | . | .
Cc1ccc(-c2cc(-c3ccccc3)cc(-c3ccccc3)[n+]2-c2ccc(C(=O)O)cc2)cc1 | i | i | i | i | i | . | . | .
O=C1NC(=O)N(CCc2ccc(F)cc2)C(=O)/C1=C/c1cccs1 | i | i | i | i | i | . | i | i
CC[C@H]1C2C[C@H]3[C@@H]4N(C)c5ccccc5C45C[C@H](C2[C@H]5O)N3[C@@H]1O (stereo partly specified) | i | i | . | i | . | . | . | .
CCCCn1c(C)c(C(=O)OCC)c2c(CN3CCCC3)c(O)ccc21 | i | i | i | i | i | . | . | .

Compound activity as filed in PubChem.
